Experimental findings from ChEMBL document CHEMBL1770121 (Bioorg Med Chem, 2011) are described below.

Converted amounts (≈) assume the structure as drawn.

Broadly, the IC50 is the concentration that inhibits the measured activity by half. High values mean weaker potency in that assay, low ones greater potency in that assay.

One test relates to HepG2. The test is described as follows: Antiproliferative activity against human HepG2 cells after 48 hrs by MTT assay. Type of test: functional, cell-based. Conditions: HepG2, 48 h. Put shortly: (§1)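 Log-phase cells grown in RPMI 1640 with 10% FBS were seeded at 2 × 10⁴ cells/mL and left 24 h at 37 °C, 5% CO₂. […] After 48 h MTT was added and the formazan dissolved in 10% SDS–5% isobutyl alcohol–0.01 M HCl overnight at 37 °C. OD was read at 570 nm, three replicate wells per concentration.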
(Formazan colour is commonly taken as a measure of viable cells.)

The test system of the next test is A549. The test is described as follows: Antiproliferative activity against human A549 cells after 48 hrs by MTT assay. The following applies: A549, 48 h. Type of test: functional, cell-based. The method, boiled down:
as §1

Test [1] deals with B16-F10. The test is described as follows: Antiproliferative activity against mouse B16F10 cells after 48 hrs by MTT assay. The test is classed as functional, cell-based. The following applies: B16-F10, 48 h. The method, boiled down: as §1
Test [2] can be described thus: Inhibition of bovine brain tubulin polymerization after 20 mins by turbidimetry. Also on record: species or system Bos taurus. The method, boiled down: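 Varying concentrations were preincubated with 10 µM tubulin in glutamate buffer at 30 °C, then cooled to 0 °C. GTP was added and the mixtures moved to 0 °C cuvettes in a recording spectrophotometer. Assembly was followed by turbidity on warming to 30 °C.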

Test [3] concerns B16-F10. The test is described as follows: Cell cycle arrest in mouse B16F10 cells assessed as accumulation at G2/M phase at 1 ug/ml after 24 hrs by flow cytometry (Rbv = 12.27%). The test is classed as functional. (In flow cytometry, cells or beads pass a laser one at a time.)
The test system of test [4] is B16-F10. The test is described as follows: Cell cycle arrest in mouse B16F10 cells assessed as accumulation at G2/M phase at 5 ug/ml after 24 hrs by flow cytometry (Rbv = 12.27%). The test is classed as functional.
Test [5] relates to B16-F10. The test is described as follows: Cell cycle arrest in mouse B16F10 cells assessed as accumulation at Go/G1 phase at 1 ug/ml after 24 hrs by flow cytometry (Rbv = 66.15%). The test is classed as functional.
Test [6] has as its system B16-F10. The test is described as follows: Cell cycle arrest in mouse B16F10 cells assessed as accumulation at Go/G1 phase at 5 ug/ml after 24 hrs by flow cytometry (Rbv = 66.15%). The test is classed as functional.
The subject of test [7] is B16-F10. The test is described as follows: Cell cycle arrest in mouse B16F10 cells assessed as accumulation at S phase at 1 ug/ml after 24 hrs by flow cytometry (Rbv = 14.96%). Type of test: functional.
Test [8] has as its system B16-F10. The test is described as follows: Cell cycle arrest in mouse B16F10 cells assessed as accumulation at S phase at 5 ug/ml after 24 hrs by flow cytometry (Rbv = 14.96%). Type of test: functional.

As to `CCOc1ccc(C(=O)/C=C/c2c(/C=C/c3ccc(OC)cc3)cc(OC)cc2OC)cc1`, the IC50 worked out at 8 µg/mL (≈ 18 µM) with HepG2, 7.5 µg/mL (≈ 16.9 µM) with A549, 6.4 µg/mL (≈ 14.4 µM) in the test with B16-F10 [1] and 26 µg/mL (≈ 58.5 µM) in test [2].
The like results for `CCCCCCCCCCCCOc1ccc(C(=O)/C=C/c2c(/C=C/c3ccc(OC)cc3)cc(OC)cc2OC)cc1` were, in that order, 11.6 µg/mL (≈ 19.8 µM), 7.9 µg/mL (≈ 13.5 µM), 12.7 µg/mL (≈ 21.7 µM) and 58 µg/mL (≈ 99.2 µM).
The like results for `COc1ccc(/C=C/c2cc(OC)cc(OC)c2/C=C/C(=O)c2ccc(N)cc2)cc1` were, in that order, 7.5 µg/mL (≈ 18.1 µM), 3.8 µg/mL (≈ 9.15 µM), 2.8 µg/mL (≈ 6.74 µM) and 36 µg/mL (≈ 86.6 µM).
In the case of `COc1ccc(/C=C/c2cc(OC)cc(OC)c2/C=C/C(=O)c2ccc(C)cc2C)cc1`, the IC50 in the test on HepG2 came out at 0.9 µg/mL (≈ 2.1 µM); in the test with A549, 0.3 µg/mL (≈ 0.7 µM); in the test on B16-F10 [1], 4 µg/mL (≈ 9.33 µM); in test [2], 4.1 µg/mL (≈ 9.57 µM).
The like results for `COc1ccc(/C=C/c2cc(OC)cc(OC)c2/C=C/C(=O)c2ccc(Cl)c(Cl)c2)cc1` were, in that order, 10.8 µg/mL (≈ 23 µM), 5.9 µg/mL (≈ 12.6 µM), 7.5 µg/mL (≈ 16 µM) and 47 µg/mL (≈ 100 µM).
The like results for `COc1ccc(/C=C/c2cc(OC)cc(OC)c2/C=C/C(=O)c2ccc(C(F)(F)F)cc2)cc1` were, in that order, 18.7 µg/mL (≈ 39.9 µM), 7.8 µg/mL (≈ 16.6 µM), 4.3 µg/mL (≈ 9.18 µM) and 150 µg/mL (≈ 320 µM).
In the same order, the values of `CCCCOc1ccc(C(=O)/C=C/c2c(/C=C/c3ccc(OC)cc3)cc(OC)cc2OC)cc1` are 12.9 µg/mL (≈ 27.3 µM), 8.7 µg/mL (≈ 18.4 µM), 5.3 µg/mL (≈ 11.2 µM) and 94 µg/mL (≈ 199 µM).
With `COc1ccc(/C=C/c2cc(OC)cc(OC)c2/C=C/C(=O)c2ccc(N3CCOCC3)cc2)cc1`, the IC50 with HepG2 came out at 7.3 µg/mL (≈ 15 µM); in the test with A549 it was 3.8 µg/mL (≈ 7.83 µM); with B16-F10 [1], 3.3 µg/mL (≈ 6.8 µM); in [2], 38 µg/mL (≈ 78.3 µM).
In the same order, the values of `COc1ccc(/C=C/c2cc(OC)cc(OC)c2/C=C/C(=O)c2ccc(Br)cc2)cc1` are 12.9 µg/mL (≈ 26.9 µM), 8.3 µg/mL (≈ 17.3 µM), 6.5 µg/mL (≈ 13.6 µM) and 72 µg/mL (≈ 150 µM).
For `COc1ccc(/C=C/c2cc(OC)cc(OC)c2/C=C/C(=O)c2cccc(OC)c2)cc1`, the IC50 in the test with HepG2 is 11.6 µg/mL (≈ 26.9 µM); in the test on A549, 6.1 µg/mL (≈ 14.2 µM); with B16-F10 [1], 4.3 µg/mL (≈ 9.99 µM); in [2], 59 µg/mL (≈ 137 µM).
Turning to `COc1ccc(/C=C/c2cc(OC)cc(OC)c2/C=C/C(=O)c2ccc(C)c(C)c2)cc1`, the half-maximal inhibitory concentration (IC50) was 0.2 µg/mL (≈ 0.467 µM) in the test on HepG2, 0.1 µg/mL (≈ 0.233 µM) with A549, 1.4 µg/mL (≈ 3.27 µM) in the test with B16-F10 [1] and 2.6 µg/mL (≈ 6.07 µM) in [2]. The Activity in the test with B16-F10 [3] stood at 31.5%; in the test with B16-F10 [4], 72.1%; in the test with B16-F10 [5] it was 39.65%; in the test on B16-F10 [6] it was 10.05%; in the test with B16-F10 [7], 13.99%; in the test on B16-F10 [8], 7.04%.
For `CCCC(C)Oc1ccc(C(=O)/C=C/c2c(/C=C/c3ccc(OC)cc3)cc(OC)cc2OC)cc1` (configuration not stated), the half-maximal inhibitory concentration (IC50) with HepG2 is 11.1 µg/mL (≈ 22.8 µM); in the test with A549 it was 9.4 µg/mL (≈ 19.3 µM); in the test on B16-F10 [1], 6.7 µg/mL (≈ 13.8 µM); in test [2], 55 µg/mL (≈ 113 µM).
`COc1ccc(/C=C/c2cc(OC)cc(OC)c2/C=C/C(=O)c2ccc(C)cc2)cc1`: the IC50 with HepG2 was determined as 4.8 µg/mL (≈ 11.6 µM); in the test with A549, 3.6 µg/mL (≈ 8.69 µM); in the test with B16-F10 [1] it was 5.3 µg/mL (≈ 12.8 µM); in [2], 29 µg/mL (≈ 70 µM).
The like results for `CCCCCCOc1ccc(C(=O)/C=C/c2c(/C=C/c3ccc(OC)cc3)cc(OC)cc2OC)cc1` were, in that order, 16.2 µg/mL (≈ 32.4 µM), 8.4 µg/mL (≈ 16.8 µM), 10.4 µg/mL (≈ 20.8 µM) and 131 µg/mL (≈ 262 µM).
The like results for `COc1ccc(/C=C/c2cc(OC)cc(OC)c2/C=C/C(=O)c2ccccc2C)cc1` were, in that order, 5.3 µg/mL (≈ 12.8 µM), 5.9 µg/mL (≈ 14.2 µM), 6.1 µg/mL (≈ 14.7 µM) and 42 µg/mL (≈ 101 µM).
In the same order, the values of `COc1ccc(/C=C/c2cc(OC)cc(OC)c2/C=C/C(=O)c2cccc(Cl)c2)cc1` are 9.5 µg/mL (≈ 21.8 µM), 5.6 µg/mL (≈ 12.9 µM), 3.3 µg/mL (≈ 7.59 µM) and 41 µg/mL (≈ 94.3 µM).
For the compound `COc1ccc(/C=C/c2cc(OC)cc(OC)c2/C=C/C(=O)c2ccc(-c3ccccc3)cc2)cc1`, the IC50 with HepG2 was determined as 10.5 µg/mL (≈ 22 µM); with A549, 4.6 µg/mL (≈ 9.65 µM); in the test on B16-F10 [1], 10.6 µg/mL (≈ 22.2 µM); in test [2], 44 µg/mL (≈ 92.3 µM).
With `COc1cc2c(c(OC)c1OC)-c1ccc(OC)c(=O)cc1[C@@H](NC(C)=O)CC2` [COLCHICINE], the IC50 in the test with HepG2 stood at 0.23 µg/mL (≈ 0.576 µM); with A549 it was 0.12 µg/mL (≈ 0.3 µM); with B16-F10 [1], 0.5 µg/mL (≈ 1.25 µM). Also, the Activity was determined as 90.46% in the test on B16-F10 [3], 2.65% with B16-F10 [5] and 2.29% in the test with B16-F10 [7].
With `CCN(CC)c1ccc(C(=O)/C=C/c2c(/C=C/c3ccc(OC)cc3)cc(OC)cc2OC)cc1`, the IC50 in the test on HepG2 was 6.3 µg/mL (≈ 13.4 µM); in the test with A549, 5.4 µg/mL (≈ 11.5 µM); with B16-F10 [1] it was 8.1 µg/mL (≈ 17.2 µM); in test [2], 33 µg/mL (≈ 70 µM).
Regarding `COc1ccc(/C=C\c2cc(OC)c(OC)c(OC)c2)cc1O` [COMBRETASTATIN A4], the IC50 in the test with HepG2 is 0.19 µg/mL (≈ 0.601 µM); in the test with A549, 0.09 µg/mL (≈ 0.284 µM); with B16-F10 [1], 0.4 µg/mL (≈ 1.26 µM); in [2], 0.7 µg/mL (≈ 2.21 µM).
Take `COc1ccc(/C=C/c2cc(OC)cc(OC)c2/C=C/C(=O)c2ccccc2)cc1`: the IC50 was 6.8 µg/mL (≈ 17 µM) in the test with HepG2, 3.9 µg/mL (≈ 9.74 µM) with A549, 3.7 µg/mL (≈ 9.24 µM) in the test with B16-F10 [1] and 34 µg/mL (≈ 84.9 µM) in test [2].
Regarding `COc1ccc(/C=C/c2cc(OC)cc(OC)c2/C=C/C(=O)c2ccc(Cl)cc2)cc1`, the IC50 with HepG2 was found to be 13.6 µg/mL (≈ 31.3 µM); with A549 it was 6.4 µg/mL (≈ 14.7 µM); in the test on B16-F10 [1], 4.9 µg/mL (≈ 11.3 µM); in test [2], 80 µg/mL (≈ 184 µM).
In the same order, the values of `COc1ccc(/C=C/c2cc(OC)cc(OC)c2/C=C/C(=O)c2ccc(OC)cc2)cc1` are 4.9 µg/mL (≈ 11.4 µM), 4.5 µg/mL (≈ 10.5 µM), 5.8 µg/mL (≈ 13.5 µM) and 43 µg/mL (≈ 99.9 µM).
On to `COc1ccc(/C=C/c2cc(OC)cc(OC)c2/C=C/C(=O)c2ccc(F)cc2)cc1`, for which the IC50 in the test with HepG2 is 12.2 µg/mL (≈ 29.2 µM); in the test with A549 it was 6.6 µg/mL (≈ 15.8 µM); with B16-F10 [1], 5.3 µg/mL (≈ 12.7 µM); in [2], 64 µg/mL (≈ 153 µM).
Regarding `Oc1ccc(/C=C/c2cc(O)cc(O)c2)cc1` [RESVERATROL], the IC50 came to 38.9 µg/mL (≈ 170 µM) with HepG2, 30.4 µg/mL (≈ 133 µM) with A549, 37.3 µg/mL (≈ 163 µM) with B16-F10 [1] and 158 µg/mL (≈ 692 µM) in test [2].
In the same order, the values of `COc1ccc(/C=C/c2cc(OC)cc(OC)c2/C=C/C(=O)c2cccc(Br)c2)cc1` are 13 µg/mL (≈ 27.1 µM), 8.1 µg/mL (≈ 16.9 µM), 5.1 µg/mL (≈ 10.6 µM) and 76 µg/mL (≈ 159 µM).
